Measurements published in ChEMBL document CHEMBL4270546, “A novel Anti-Cancer Stem Cells compound optimized from the natural symplostatin 4 scaffold inhibits Wnt/β-catenin signaling pathway” (Eur J Med Chem, 2018).
Active and inactive are the calls of the source. The calls are words filed in the database; no cut-off is given here.

Key:
B16-F10 [1] = experiment: Induction of apoptosis in mouse B16F10 cells assessed as upregulation of cleaved PARP expression at 0.5 to 4 uM after 48 hrs by Western blot analysis; type: functional, cell-based
Outline: (§1)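 Cells treated with compound at different concentrations (0.5-4 μM) for 48 h. Lysates probed by Western blot for cleaved PARP, active caspase-3, Bax and p53.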

B16-F10 [2] = experiment: Inhibition of ALDH+ subpopulation of mouse B16F10 cells assessed as ALDH+ cells at 0.5 after 48 hrs by flow cytometry (reference value: 26.7%); type: functional; parameters: scale not given: the % may be the effect or the level left
A-375 [3] = experiment: Antimigratory activity against human A375 cells at 0.25 uM after 24 to 48 hrs by wound healing assay; type: functional, cell-based
Outline: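 Wound-healing scratch assay on cells treated with or without compound (0.25 μM). Images recorded at 0, 24 and 48 h, and migration distance quantified. Mean ± sd, n = 3, two-way ANOVA.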

B16-F10 [4] = experiment: Antimigratory activity against mouse B16F10 cells at 0.25 uM after 24 hrs by transwell migration assay; type: functional, cell-based
Outline: (§2)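 Cells seeded in the upper chamber of a transwell and incubated with compound (0.25 μM) for 24 h. Cells migrated to the lower chamber were imaged and counted against an untreated control. Mean ± sd, n = 3, two-way ANOVA.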

4T1 = experiment: Antiproliferative activity against mouse 4T1 cells after 48 hrs by MTT assay; type: functional, cell-based; settings: 4T1, 48 h
A-375 [5] = experiment: Anti-invasive activity against human A375 cells at 0.25 uM after 24 hrs by matrigel invasion assay; type: functional, cell-based
Outline: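 Cells seeded in the upper chamber of a transwell with a Matrigel-precoated filter, incubated with compound (0.25 μM) for 24 h. Invaded cells imaged and counted against an untreated control. Mean ± sd, n = 3, two-way ANOVA.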

PANC-1 = experiment: Antiproliferative activity against human PANC1 cells after 48 hrs by MTT assay; type: functional, cell-based; settings: PANC-1, 48 h
B16-F10 [6] = experiment: Inhibition of tumor sphere formation ability of mouse B16F10 cells at 0.25 to 0.5 uM pretreated for 48 hrs followed by cell culture for 7 days; type: functional, cell-based
Outline: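 A375 or B16F10 cells pretreated with or without compound for 48 h, collected and replated on ultra-low attachment surfaces; after 7 days of culture, sphere number and size scored; mean ± sd, n = 3, two-way ANOVA.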

A-375 [7] = experiment: Induction of apoptosis in human A375 cells assessed as early apoptotic cells at 1 uM after 48 hrs by Annexin V-FITC/propidium iodide staining based flow cytometry (reference value: 1.13%); type: functional
A-375 [8] = experiment: Induction of apoptosis in human A375 cells assessed as upregulation of cleaved PARP expression at 0.5 to 4 uM after 48 hrs by Western blot analysis; type: functional, cell-based; outline: as §1
A-375 [9] = experiment: Induction of apoptosis in human A375 cells assessed as upregulation of activated caspase-3 protein expression at 0.5 to 4 uM after 48 hrs by Western blot analysis; type: functional, cell-based; outline: as §1
A-375 [10] = experiment: Inhibition of CD133+ sub-population of human A375 cells assessed as CD133+ cells at 0.5 after 48 hrs by flow cytometry (reference value: 4.54%); type: functional; parameters: scale not given: the % may be the effect or the level left
B16-F10 [11] = experiment: Antitumor activity against mouse B16F10 cells implanted in C57BL/6J mouse assessed as tumor growth inhibition at 15 mg/kg/day, ip measured after 24 days; type: functional, organism-based
Outline: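 C57BL/6J mice injected subcutaneously with B16F10 cells and treated with vehicle or compound. Tumor volume and body weight followed, and tumors dissected and weighed on day 24. Mean ± sd, n = 5, two-way ANOVA.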

A-375 [12] = experiment: Induction of apoptosis in human A375 cells assessed as necrotic cells at 1 uM after 48 hrs by Annexin V-FITC/propidium iodide staining based flow cytometry (reference value: 2.39%); type: functional
A-375 [13] = experiment: Antimigratory activity against human A375 cells at 0.25 uM after 24 hrs by transwell migration assay; type: functional, cell-based; outline: as §2
A-375 [14] = experiment: Induction of apoptosis in human A375 cells assessed as live cells at 1 uM after 48 hrs by Annexin V-FITC/propidium iodide staining based flow cytometry (reference value: 93.6%); type: functional
B16-F10 [15] = experiment: Induction of apoptosis in mouse B16F10 cells assessed as late apoptotic cells at 1 uM after 48 hrs by Annexin V-FITC/propidium iodide staining based flow cytometry (reference value: 0.303%); type: functional
A-375 [16] = experiment: Induction of apoptosis in human A375 cells assessed as late apoptotic cells at 1 uM after 48 hrs by Annexin V-FITC/propidium iodide staining based flow cytometry (reference value: 2.7%); type: functional
A-375 [17] = experiment: Induction of apoptosis in human A375 cells assessed as upregulation of p53 expression after 48 hrs by Western blot analysis
B16-F10 [18] = experiment: Induction of apoptosis in mouse B16F10 cells assessed as upregulation of activated caspase-3 protein expression at 0.5 to 4 uM after 48 hrs by Western blot analysis; type: functional, cell-based; outline: as §1
B16-F10 [19] = experiment: Induction of apoptosis in mouse B16F10 cells assessed as necrotic cells at 2 uM after 48 hrs by Annexin V-FITC/propidium iodide staining based flow cytometry (reference value: 1.86%); type: functional
A-375 [20] = experiment: Inhibition of ALDH+ subpopulation of human A375 cells assessed as ALDH+ cells at 0.25 after 48 hrs by flow cytometry (reference value: 25.7%); type: functional; parameters: scale not given: the % may be the effect or the level left
B16-F10 [21] = experiment: Induction of apoptosis in mouse B16F10 cells assessed as live cells at 2 uM after 48 hrs by Annexin V-FITC/propidium iodide staining based flow cytometry (reference value: 97.6%); type: functional
A-375 [22] = experiment: Inhibition of colony formation in human A375 cells at 0.125 to 0.25 uM after 7 days by crystal violet staining based assay; type: functional, cell-based
Outline: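 Clonogenic long-term growth assay: A375 or B16F10 cells grown under continuous compound exposure for 7 days, then colonies quantified; mean ± sd, n = 3, two-way ANOVA.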

B16-F10 [23] = experiment: Induction of apoptosis in mouse B16F10 cells assessed as necrotic cells at 1 uM after 48 hrs by Annexin V-FITC/propidium iodide staining based flow cytometry (reference value: 1.86%); type: functional
A-375 [24] = experiment: Antiproliferative activity against human A375 cells after 48 hrs by MTT assay; type: functional, cell-based; settings: A-375, 48 h

CC[C@H](C)[C@H](NC(=O)OCc1ccccc1)C(=O)N[C@@H](CC(C)C)C(=O)N[C@@H](CC(C)C)C(=O)N[C@@H](C)/C=C/C(=O)N1C(=O)C=C(OC)[C@@H]1C(C)C
Activity (B16-F10 [1]): Active | Activity (B16-F10 [2]): 11.8% | Activity (A-375 [3]): Active | Activity (B16-F10 [4]): Active | IC50 (4T1): 946 nM | Activity (A-375 [5]): Active | IC50 (PANC-1): 435 nM | inhibition (B16-F10 [6]): Active | Activity (A-375 [7]): 3.49% | Activity (A-375 [8]): Active | Activity (A-375 [9]): Active | Activity (A-375 [10]): 0.867% | TGI (B16-F10 [11]): Active | Activity (A-375 [12]): 4.16% | Activity (A-375 [13]): Active | Activity (A-375 [14]): 97.9% | Activity (B16-F10 [15]): 4.05% | Activity (A-375 [16]): 4.48% | p53 upregulation (A-375 [17]): Dose-dependent effect | Activity (B16-F10 [18]): Active | Activity (B16-F10 [19]): 3.92% | Activity (A-375 [20]): 13.3% | Activity (B16-F10 [21]): 31.5% | inhibition (A-375 [22]): Active | Activity (B16-F10 [23]): 1.37% | IC50 (A-375 [24]): 801 nM
